Test results taken from ChEMBL document CHEMBL3352265, “Potentially bioactive organotin(IV) compounds: synthesis, characterization, in vitro bioactivities and interaction with SS-DNA” (Eur J Med Chem, 2014).
≈ marks a conversion by molar mass, not a printed value. Calls of active or inactive are those of the source. The rule behind the calls is not given here.

Key:
Leishmania major = experiment: Antileishmanial activity against Leishmania major kwh 23 after 72 hrs using neobar counting by microscopy; format: functional, organism-based; conditions: kwh 23, 72 h
Procedure, shortened: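 Leishmania major promastigotes grown 7 days at 24 °C in medium 199 with 10% FBS. Samples as 10,000 ppm DMSO stocks, added to reach 200 ppm in the first row and serially diluted in 96-well plates, DMSO kept <5%. DMSO negative and amphotericin B positive controls. Incubated 72 h at 24 °C. Mortality counted in a counting chamber by light microscopy. Run 3 times. IC50 is the concentration giving 50% parasite reduction.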

Salmonella typhimurium [1] = experiment: Antibacterial activity against Salmonella typhimurium ATCC 14028 after 18 hrs by microdilution method; format: functional; conditions: Salmonella enterica subsp. enterica serovar Typhimurium
Procedure, shortened: (§1)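 Broth microdilution. Twofold dilutions in culture broth at […]. Each well inoculated with bacterial suspension (10^8 CFU/mL, about 10^5 CFU/well). Sterility control and growth control (broth plus DMSO) included. Incubated at 36 °C for 18 h, in triplicate. MIC taken as the lowest concentration inhibiting growth, given in micrograms per mL.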

Aspergillus fumigatus [2] = experiment: Antifungal activity against Aspergillus fumigatus FCBP 66 after 7 days by disc diffusion method; format: functional, organism-based
Procedure, shortened: (§2)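 Disc diffusion on SDA. Fungi cultured at 28 °C for 24 h. 4 mm discs received compound at 40 mg/mL stock in DMSO. DMSO served as negative control, terbinafine as positive control. Plates incubated at 28 °C for 7 days. Growth diameter (mm) measured and inhibition calculated against the negative control. MIC taken as the lowest concentration with no growth.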

Salmonella typhimurium [3] = experiment: Antibacterial activity against Salmonella typhimurium ATCC 14028 at 40 mg/mL after 24 hrs by disc diffusion method; format: functional; conditions: Salmonella enterica subsp. enterica serovar Typhimurium
Procedure, shortened: (§3)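 Disc diffusion. Strains grown in nutrient broth at 37 °C for 24 h. 1% culture (about 10^6 CFU/mL) mixed into nutrient agar at 45 °C and poured. 4 mm paper discs received compound at 40 mg/mL stock in DMSO; final concentrations tested were […]. DMSO served as negative control, roxithromycin and cefixime as positive controls. Triplicate plates incubated at 37 °C for 24 h. Complete-inhibition zone diameter (mm) recorded as the mean of 3.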

Bacillus spizizenii [4] = experiment: Antibacterial activity against Bacillus subtilis ATCC 6633 at 40 mg/mL after 24 hrs by disc diffusion method; format: functional; procedure, shortened: as §3
Escherichia coli [5] = experiment: Induction of Escherichia coli pBR322 DNA damage assessed as open circular form at 10 ug/ml after 60 mins by gel electrophoresis
Klebsiella aerogenes [6] = experiment: Antibacterial activity against Enterobacter aerogenes ATCC 13048 at 40 mg/mL after 24 hrs by disc diffusion method; format: functional; procedure, shortened: as §3
Escherichia coli [7] = experiment: Induction of Escherichia coli pBR322 DNA damage assessed as open circular form at 1000 ug/ml after 60 mins by gel electrophoresis
Aspergillus flavus [8] = experiment: Antifungal activity against Aspergillus flavus FCBP 0064 at 40 mg/mL after 7 days by disc diffusion method; format: functional; procedure, shortened: as §2
Artemia salina = experiment: Cytotoxicity in brine shrimp assessed as mortality after 24 hrs; format: functional
[9] = test system: Agrobacterium tumefaciens; experiment: Antitumor activity against Agrobacterium tumefaciens -induced tumor at 100 ug/ml after 21 days by potato disc bioassay technique; format: functional
Procedure, shortened: (§4)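 Potato disc assay with 48 h culture of A. tumefaciens At-10. Inoculum contained compound at […]. Red-skinned potatoes sterilized in 0.1% HgCl2; 8 mm × 4 mm discs placed ten per 1.5% agar plate, […] each. Incubated at 28 °C in the dark for 21 days, in triplicate. Discs stained with Lugol's and tumors counted. Percent inhibition calculated against the negative control.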

Escherichia coli [10] = experiment: Antibacterial activity against Escherichia coli ATCC 15224 after 18 hrs by microdilution method; format: functional; procedure, shortened: as §1
Bacillus spizizenii [11] = experiment: Antibacterial activity against Bacillus subtilis ATCC 6633 after 18 hrs by microdilution method; format: functional; procedure, shortened: as §1
Aspergillus niger [12] = experiment: Antifungal activity against Aspergillus niger FCBP 0198 after 7 days by disc diffusion method; format: functional, organism-based; procedure, shortened: as §2
[13] = test system: Agrobacterium tumefaciens; experiment: Antitumor activity against Agrobacterium tumefaciens -induced tumor at 10 ug/ml after 21 days by potato disc bioassay technique; format: functional; procedure, shortened: as §4
Escherichia coli [14] = experiment: Antibacterial activity against Escherichia coli ATCC 15224 at 40 mg/mL after 24 hrs by disc diffusion method; format: functional; procedure, shortened: as §3
Escherichia coli [15] = experiment: Induction of Escherichia coli pBR322 DNA damage assessed as open circular form at 1 ug/ml after 60 mins by gel electrophoresis
Escherichia coli [16] = experiment: Induction of Escherichia coli pBR322 DNA damage assessed as open circular form at 100 ug/ml after 60 mins by gel electrophoresis
Aspergillus fumigatus [17] = experiment: Antifungal activity against Aspergillus fumigatus FCBP 66 at 40 mg/mL after 7 days by disc diffusion method; format: functional; procedure, shortened: as §2
Klebsiella aerogenes [18] = experiment: Antibacterial activity against Enterobacter aerogenes ATCC 13048 after 18 hrs by microdilution method; format: functional, organism-based; procedure, shortened: as §1
[19] = test system: Agrobacterium tumefaciens; experiment: Antitumor activity against Agrobacterium tumefaciens -induced tumor at 1000 ug/ml after 21 days by potato disc bioassay technique; format: functional; procedure, shortened: as §4
Aspergillus flavus [20] = experiment: Antifungal activity against Aspergillus flavus FCBP 0064 after 7 days by disc diffusion method; format: functional, organism-based; procedure, shortened: as §2
Aspergillus niger [21] = experiment: Antifungal activity against Aspergillus niger FCBP 0198 at 40 mg/mL after 7 days by disc diffusion method; format: functional; procedure, shortened: as §2
[22] = test system: Bordetella bronchiseptica; experiment: Antibacterial activity against Bordetella bronchiseptica ATCC 4617 after 18 hrs by microdilution method; format: functional; procedure, shortened: as §1
Mucor [23] = experiment: Antifungal activity against Mucor FCBP 0400 at 40 mg/mL after 7 days by disc diffusion method; format: functional; procedure, shortened: as §2
[24] = test system: Bordetella bronchiseptica; experiment: Antibacterial activity against Bordetella bronchiseptica ATCC 4617 at 40 mg/mL after 24 hrs by disc diffusion method; format: functional; procedure, shortened: as §3
Mucor [25] = experiment: Antifungal activity against Mucor FCBP 0400 at 40 mg/mL by disc diffusion method; format: functional, organism-based; procedure, shortened: as §2
Staphylococcus aureus [26] = experiment: Antibacterial activity against Staphylococcus aureus ATCC 6538 at 40 mg/mL after 24 hrs by disc diffusion method; format: functional; procedure, shortened: as §3
Staphylococcus aureus [27] = experiment: Antibacterial activity against Staphylococcus aureus ATCC 6538 after 18 hrs by microdilution method; format: functional; procedure, shortened: as §1

Compound | MIC (Salmonella typhimurium [1]) | MIC (Aspergillus fumigatus [2]) | inhibition zone (IZ) (Salmonella typhimurium [3]) | inhibition zone (IZ) (Bacillus spizizenii [4]) | Activity (Escherichia coli [5]) | inhibition zone (IZ) (Klebsiella aerogenes [6]) | Activity (Escherichia coli [7]) | inhibition zone (IZ) (Aspergillus flavus [8]) | LD50 (Artemia salina) | Activity [9] | MIC (Escherichia coli [10]) | MIC (Aspergillus niger [12]) | Activity [13] | inhibition zone (IZ) (Escherichia coli [14]) | Activity (Escherichia coli [15]) | Activity (Escherichia coli [16]) | Activity [19] | MIC (Aspergillus flavus [20]) | inhibition zone (IZ) (Aspergillus niger [21]) | inhibition zone (IZ) (Mucor [23]) | also measured
C[C@@H]1[C@H](O)[C@@H](C)/C=C/C=C/C=C/C=C/C=C/C=C/C=C/[C@H](O[C@@H]2O[C@H](C)[C@@H](O)[C@H](N)[C@@H]2O)C[C@@H]2O[C@](O)(C[C@@H](O)C[C@@H](O)[C@H](O)CC[C@@H](O)C[C@@H](O)CC(=O)O[C@H]1C)C[C@H](O)[C@H]2C(=O)O [AMPHOTERICIN B] | – | – | – | – | – | – | – | – | – | – | – | – | – | – | – | – | – | – | – | – | IC50 (Leishmania major): 0.56 µg/mL (≈ 0.606 µM)
Di-tert-butylstannanediyl bis[4-(2-methoxyphenylamino)-4-oxobutanoate] | 6.25 µg/mL | 100 µg/mL | 26 mm | 40 mm | Active | 40 mm | Active | 20 mm | 3.11 µg/mL | 71.5% | 12.5 µg/mL | 100 µg/mL | 53.4% | 24 mm | Active | Active | 92.4% | 100 µg/mL | 24 mm | 14 mm | MIC (Bacillus spizizenii [11]): 12.5 µg/mL; inhibition zone (IZ) (Aspergillus fumigatus [17]): 18 mm; MIC (Klebsiella aerogenes [18]): 6.25 µg/mL; MIC [22]: 12.5 µg/mL; inhibition zone (IZ) [24]: 30 mm; MIC (Mucor [25]): 100 µg/mL; inhibition zone (IZ) (Staphylococcus aureus [26]): 17 mm; MIC (Staphylococcus aureus [27]): 12.5 µg/mL
N-[(2-methoxyphenyl)]-4-oxo-4-[(tribenzylstannyl)oxy]butanamide | 200 µg/mL | 150 µg/mL | 15 mm | 13 mm | Active | 13 mm | Active | 12 mm | 0.793 µg/mL | 62% | 50 µg/mL | 150 µg/mL | 20.3% | 16 mm | Active | Active | 76.1% | 200 µg/mL | 15 mm | 12 mm | MIC (Bacillus spizizenii [11]): 200 µg/mL; inhibition zone (IZ) (Aspergillus fumigatus [17]): 15 mm; MIC (Klebsiella aerogenes [18]): 150 µg/mL; MIC [22]: 100 µg/mL; inhibition zone (IZ) [24]: 13 mm; MIC (Mucor [25]): 200 µg/mL; inhibition zone (IZ) (Staphylococcus aureus [26]): 17 mm; MIC (Staphylococcus aureus [27]): 100 µg/mL
N-[(2-methoxyphenyl)]-4-oxo-4-[(tributylstannyl)oxy]butanamide | 100 µg/mL | 3.12 µg/mL | 0 mm | 19 mm | inactive | 18 mm | inactive | 32 mm | 0.433 µg/mL | 72.4% | 150 µg/mL | 1.56 µg/mL | 52.3% | 0 mm | inactive | inactive | 87.8% | 3.12 µg/mL | 40 mm | 20 mm | MIC (Bacillus spizizenii [11]): 50 µg/mL; inhibition zone (IZ) (Aspergillus fumigatus [17]): 32 mm; MIC (Klebsiella aerogenes [18]): 100 µg/mL; MIC [22]: 100 µg/mL; inhibition zone (IZ) [24]: 12 mm; MIC (Mucor [25]): 3.12 µg/mL; inhibition zone (IZ) (Staphylococcus aureus [26]): 12 mm; MIC (Staphylococcus aureus [27]): 150 µg/mL
N-[(2-methoxyphenyl)]-4-oxo-4-[(tricyclohexylstannyl)oxy]butanamide | 200 µg/mL | 150 µg/mL | 8 mm | 0 mm | inactive | 0 mm | inactive | 18 mm | 0.493 µg/mL | 57.4% | 200 µg/mL | 200 µg/mL | 36.5% | 9 mm | inactive | inactive | 80.9% | 150 µg/mL | 0 mm | 18 mm | inhibition zone (IZ) (Aspergillus fumigatus [17]): 16 mm; inhibition zone (IZ) [24]: 0 mm; MIC (Mucor [25]): 150 µg/mL; inhibition zone (IZ) (Staphylococcus aureus [26]): 0 mm
N-[(2-methoxyphenyl)]-4-oxo-4-[(triethylstannyl)oxy]butanamide | 6.25 µg/mL | 0.78 µg/mL | 26 mm | 36 mm | Active | 22 mm | Active | 46 mm | 0.881 µg/mL | 70.3% | 6.25 µg/mL | 0.78 µg/mL | 48.3% | 34 mm | Active | Active | 84.1% | 0.78 µg/mL | 48 mm | 34 mm | MIC (Bacillus spizizenii [11]): 6.25 µg/mL; MIC (Klebsiella aerogenes [18]): 6.25 µg/mL; MIC [22]: 6.25 µg/mL; inhibition zone (IZ) [24]: 38 mm; MIC (Mucor [25]): 0.78 µg/mL; inhibition zone (IZ) (Staphylococcus aureus [26]): 28 mm; MIC (Staphylococcus aureus [27]): 50 µg/mL
N-[(2-methoxyphenyl)]-4-oxo-4-[(trimethylstannyl)oxy]butanamide | 25 µg/mL | 50 µg/mL | 23 mm | 27 mm | Active | 20 mm | Active | 28 mm | 1.09 µg/mL | 54.8% | 25 µg/mL | 12.5 µg/mL | 30.2% | 26 mm | Active | Active | 69.9% | 50 µg/mL | 28 mm | 24 mm | MIC (Bacillus spizizenii [11]): 25 µg/mL; inhibition zone (IZ) (Aspergillus fumigatus [17]): 22 mm; MIC (Klebsiella aerogenes [18]): 50 µg/mL; MIC [22]: 12.5 µg/mL; inhibition zone (IZ) [24]: 26 mm; MIC (Mucor [25]): 50 µg/mL; inhibition zone (IZ) (Staphylococcus aureus [26]): 25 mm; MIC (Staphylococcus aureus [27]): 50 µg/mL
